Active and inactive are the calls of the source. No cut-off for these calls is given here.
Experiments:
NCI-H23 = assay: Growth inhibition of human NCI-H23 cells assessed as cell growth at 10 nM relative to untreated control; format: functional; conditions: read-out: Activity
SN12C [1] = assay: Growth inhibition of human SN12C cells; format: functional
HCT-116 = assay: Growth inhibition of human HCT116 cells assessed as cell growth at 100 nM relative to untreated control; format: functional; conditions: read-out: Activity
Method in brief: (§1)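 Run externally at the National Cancer Institute as a 59-cell-line panel screen, with concentrations up to 100 μM. Growth was scored relative to control, where negative growth or total cell kill was possible. Data are in the Supporting Information.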

BT-549 [2] = assay: Growth inhibition of human BT549 cells assessed as cell growth at 1 uM relative to untreated control; format: functional; conditions: read-out: Activity
SF-539 = assay: Growth inhibition of human SF539 cells assessed as cell growth at 1 uM relative to untreated control; format: functional; conditions: read-out: Activity
SR [3] = assay: Growth inhibition of human SR cells; format: functional
U-251 = assay: Growth inhibition of human U251 cells assessed as cell growth at 1 uM relative to untreated control; format: functional; conditions: read-out: Activity
HCC 2998 [4] = assay: Growth inhibition of human HCC2998 cells assessed as cell growth at 10 uM relative to untreated control; format: functional; conditions: read-out: Activity; method in brief: as §1
SF-295 [5] = assay: Growth inhibition of human SF295 cells assessed as cell growth at 1 uM relative to untreated control; format: functional; conditions: read-out: Activity
K562 = assay: Growth inhibition of human K562 cells assessed as cell growth at 1 nM relative to untreated control; format: functional; conditions: read-out: Activity
OVCAR-4 [6] = assay: Growth inhibition of human OVCAR4 cells assessed as cell growth at 10 nM relative to untreated control; format: functional; conditions: read-out: Activity
T47D = assay: Growth inhibition of human T47D cells assessed as cell growth at 100 nM relative to untreated control; format: functional; conditions: read-out: Activity
SN12C [7] = assay: Growth inhibition of human SN12C cells assessed as cell growth at 1 nM relative to untreated control; format: functional; conditions: read-out: Activity
HCT-15 = assay: Growth inhibition of human HCT15 cells assessed as cell growth at 10 uM relative to untreated control; format: functional; conditions: read-out: Activity; method in brief: as §1
EKVX [8] = assay: Growth inhibition of human EKVX cells assessed as cell growth at 10 uM relative to untreated control; format: functional; conditions: read-out: Activity; method in brief: as §1
PC-3 [9] = assay: Cytostatic against human PC3 cells up to 30 uM after 24 hrs by trypan blue exclusion method; format: functional, cell-based
Method in brief: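 PC-3 cells were seeded in triplicate at 1.5 × 10⁴ cells/well and grown in phenol red-free IMEM with 10% FBS at 37 °C, 5% CO₂. After 24 h they were treated with DMSO or 1, 5, 15, 30 or 60 μM compound for 24 h. Cells were then trypsinized, and live and dead cells were counted by 0.4% trypan blue exclusion on a hemocytometer. Values are mean ± SEM of three independent observations.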

OVCAR-3 = assay: Growth inhibition of human OVCAR-3 cells assessed as cell growth at 10 uM relative to untreated control; format: functional; conditions: read-out: Activity
CCRF-CEM = assay: Growth inhibition of human CCRF-CEM cells assessed as cell growth at 10 nM relative to untreated control; format: functional; conditions: read-out: Activity
HCC 2998 [10] = assay: Growth inhibition of human HCC2998 cells; format: functional; conditions: read-out: LC50 (the source's name); method in brief: as §1
TK-10 = assay: Growth inhibition of human TK10 cells assessed as cell growth at 1 uM relative to untreated control; format: functional; conditions: read-out: Activity
UACC-62 = assay: Growth inhibition of human UACC62 cells assessed as cell growth at 100 nM relative to untreated control; format: functional; conditions: read-out: Activity
OVCAR-4 [11] = assay: Growth inhibition of human OVCAR4 cells assessed as cell growth at 100 nM relative to untreated control; format: functional; conditions: read-out: Activity
PC-3 [12] = assay: Growth inhibition of human PC3 cells assessed as cell growth at 1 uM relative to untreated control; format: functional; conditions: read-out: Activity
PC-3 [13] = assay: Growth inhibition of human PC3 cells assessed as cell growth at 10 nM relative to untreated control; format: functional; conditions: read-out: Activity
SF-295 [14] = assay: Growth inhibition of human SF295 cells assessed as cell growth at 100 nM relative to untreated control; format: functional; conditions: read-out: Activity
SK-OV-3 [15] = assay: Growth inhibition of human SKOV3 cells assessed as cell growth at 100 nM relative to untreated control; format: functional; conditions: read-out: Activity
COLO 205 = assay: Growth inhibition of human COLO205 cells assessed as cell growth at 1 nM relative to untreated control; format: functional; conditions: read-out: Activity
SK-MEL-5 = assay: Growth inhibition of human SK-MEL-5 cells assessed as cell growth at 10 uM relative to untreated control; format: functional; conditions: read-out: Activity
LOX IMVI = assay: Growth inhibition of human LOXIMVI cells assessed as cell growth at 10 uM relative to untreated control; format: functional; conditions: read-out: Activity
SK-OV-3 [16] = assay: Growth inhibition of human SKOV3 cells assessed as cell growth at 10 nM relative to untreated control; format: functional; conditions: read-out: Activity
SW-620 = assay: Growth inhibition of human SW620 cells assessed as cell growth at 1 nM relative to untreated control; format: functional; conditions: read-out: Activity
[17] = Growth inhibition of human […] cells assessed as cell growth at 1 nM relative to untreated control; format: functional; conditions: read-out: Activity
MOLT-4 = assay: Growth inhibition of human MOLT4 cells assessed as cell growth at 10 nM relative to untreated control; format: functional; conditions: read-out: Activity
CAKI-1 = assay: Growth inhibition of human Caki1 cells; format: functional; method in brief: as §1
EKVX [18] = assay: Growth inhibition of human EKVX cells assessed as cell growth at 100 nM relative to untreated control; format: functional; conditions: read-out: Activity; method in brief: as §1
786-0 = assay: Growth inhibition of human 786-0 cells assessed as cell growth at 10 uM relative to untreated control; format: functional; conditions: read-out: Activity
OVCAR-4 [19] = assay: Growth inhibition of human OVCAR4 cells assessed as cell growth at 1 nM relative to untreated control; format: functional; conditions: read-out: Activity
SR [20] = assay: Growth inhibition of human SR cells assessed as cell growth at 1 uM relative to untreated control; format: functional; conditions: read-out: Activity
PC-3 [21] = assay: Decrease in DNA synthesis in human PC3 cells at 5 uM after 24 hrs by BrdU incorporation assay; format: functional, cell-based
Method in brief: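 PC-3 cells were seeded at 2 × 10⁴ cells/well and exposed to 5 μM compound or DMSO for 24 h. BrdU incorporation was read by chemiluminescent cell proliferation ELISA on a luminometer. Background without anti-BrdU-peroxidase was subtracted and values were normalized to untreated control. Values are mean ± SEM.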

BT-549 [22] = assay: Growth inhibition of human BT549 cells assessed as cell growth at 10 nM relative to untreated control; format: functional; conditions: read-out: Activity
MCF7 = assay: Growth inhibition of human MCF7 cells; format: functional
NCI-H322M = assay: Growth inhibition of human NCI-H322M cells assessed as cell growth at 10 nM relative to untreated control; format: functional; conditions: read-out: Activity
PC-3 [23] = assay: […] in RASSF1A gene expression in human PC3 cells at 5 uM after 3 days hrs by RT-PCR; format: functional, cell-based
DU-145 = assay: Growth inhibition of human DU145 cells assessed as cell growth at 1 uM relative to untreated control; format: functional; conditions: read-out: Activity; method in brief: as §1
A549 = assay: Growth inhibition of human A549 cells assessed as cell growth at 1 nM relative to untreated control; format: functional; conditions: read-out: Activity
[24] = read-out: LC50 (the source's name)

## COc1ccc2c(c1)[nH]c1c(C)c(OS(=O)(=O)c3cccc4c(N(C)C)cccc34)ccc12
NCI-H23
  growth at 0.01 µM: 91%
SN12C [1]
  GI50: 11.3 µM
  TGI: > 100 µM
SN12C [1]; [24]
  CC50: > 100 µM
HCT-116
  growth at 0.1 µM: 94%
BT-549 [2]
  growth at 1 µM: 37%
SF-539
  growth at 1 µM: -30%
SR [3]
  GI50: 3.51 µM
  TGI: > 100 µM
SR [3]; [24]
  CC50: > 100 µM
U-251
  growth at 1 µM: 25%
HCC 2998 [4]
  growth at 10 µM: -5%
SF-295 [5]
  growth at 1 µM: 15%
K562
  growth at 0.001 µM: 103%
OVCAR-4 [6]
  growth at 0.01 µM: 92%
T47D
  growth at 0.1 µM: 82%
SN12C [7]
  growth at 0.001 µM: 96%
HCT-15
  growth at 10 µM: 19%
EKVX [8]
  growth at 10 µM: 16%
PC-3 [9]
  Activity: Active
OVCAR-3
  growth at 10 µM: -9%
CCRF-CEM
  growth at 0.01 µM: 92%
HCC 2998 [10]
  CC50: > 100 µM
TK-10
  growth at 1 µM: 48%
UACC-62
  growth at 0.1 µM: 75%
OVCAR-4 [11]
  growth at 0.1 µM: 87%
PC-3 [12]
  growth at 1 µM: 18%
PC-3 [13]
  growth at 0.01 µM: 100%
SF-295 [14]
  growth at 0.1 µM: 69%
SK-OV-3 [15]
  growth at 0.1 µM: 99%
COLO 205
  growth at 0.001 µM: 104%
SK-MEL-5
  growth at 10 µM: -28%
LOX IMVI
  growth at 10 µM: 14%
SK-OV-3 [16]
  growth at 0.01 µM: 95%
SW-620
  growth at 0.001 µM: 103%
[17]
  growth at 0.001 µM: 99%
MOLT-4
  growth at 0.01 µM: 97%
CAKI-1
  GI50: 27.5 µM
  TGI: > 100 µM
CAKI-1; [24]
  CC50: > 100 µM
EKVX [18]
  growth at 0.1 µM: 91%
786-0
  growth at 10 µM: 6%
OVCAR-4 [19]
  growth at 0.001 µM: 94%
SR [20]
  growth at 1 µM: 13%
PC-3 [21]
  Activity: Active
BT-549 [22]
  growth at 0.01 µM: 90%
MCF7
  GI50: 2.71 µM
  TGI: > 100 µM
MCF7; [24]
  CC50: > 100 µM
NCI-H322M
  growth at 0.01 µM: 94%
PC-3 [23]
  Activity: Active
DU-145
  growth at 1 µM: 7%
A549
  growth at 0.001 µM: 101%

From ChEMBL document CHEMBL1157638, “Fluorescent epigenetic small molecule induces expression of the tumor suppressor ras-association domain family 1A and inhibits human prostate xenograft” (J Med Chem, 2010)
